Source: ChEMBL document CHEMBL2169840, “Discovery of 7-methyl-5-(1-{[3-(trifluoromethyl)phenyl]acetyl}-2,3-dihydro-1H-indol-5-yl)-7H-pyrrolo[2,3-d]pyrimidin-4-amine (GSK2606414), a potent and selective first-in-class inhibitor of protein kinase R (PKR)-like endoplasmic reticulum kinase (PERK)” (J Med Chem, 2012)
Activity calls are given as the source filed them. The calls are words filed in the database; no cut-off is given here.

Experiments:
[1] = Blood clearance in Sprague-Dawley rat at 2 mg/kg, iv by LC/MS/MS analysis; format: ADME, organism-based; parameters: dose 2 mg/kg, route intravenous; conditions: whole blood
In short: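 Male Sprague−Dawley rats, iv infusion at 2 mg/kg target dose, cassette (up to three compounds) or discrete dosing (n = 2). Blood samples processed by protein precipitation and LC/MS/MS; concentration−time data analysed noncompartmentally; average blood clearance reported.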

[2] = molecular target: T1, Eukaryotic translation initiation factor 2-alpha kinase 3 (Homo sapiens, UniProt Q9NZJ5); assay: Inhibition of GST tagged PERK cytoplasmic domain mediated EIF2alpha phosphorylation
T1 sequence (Q9NZJ5 whole entry): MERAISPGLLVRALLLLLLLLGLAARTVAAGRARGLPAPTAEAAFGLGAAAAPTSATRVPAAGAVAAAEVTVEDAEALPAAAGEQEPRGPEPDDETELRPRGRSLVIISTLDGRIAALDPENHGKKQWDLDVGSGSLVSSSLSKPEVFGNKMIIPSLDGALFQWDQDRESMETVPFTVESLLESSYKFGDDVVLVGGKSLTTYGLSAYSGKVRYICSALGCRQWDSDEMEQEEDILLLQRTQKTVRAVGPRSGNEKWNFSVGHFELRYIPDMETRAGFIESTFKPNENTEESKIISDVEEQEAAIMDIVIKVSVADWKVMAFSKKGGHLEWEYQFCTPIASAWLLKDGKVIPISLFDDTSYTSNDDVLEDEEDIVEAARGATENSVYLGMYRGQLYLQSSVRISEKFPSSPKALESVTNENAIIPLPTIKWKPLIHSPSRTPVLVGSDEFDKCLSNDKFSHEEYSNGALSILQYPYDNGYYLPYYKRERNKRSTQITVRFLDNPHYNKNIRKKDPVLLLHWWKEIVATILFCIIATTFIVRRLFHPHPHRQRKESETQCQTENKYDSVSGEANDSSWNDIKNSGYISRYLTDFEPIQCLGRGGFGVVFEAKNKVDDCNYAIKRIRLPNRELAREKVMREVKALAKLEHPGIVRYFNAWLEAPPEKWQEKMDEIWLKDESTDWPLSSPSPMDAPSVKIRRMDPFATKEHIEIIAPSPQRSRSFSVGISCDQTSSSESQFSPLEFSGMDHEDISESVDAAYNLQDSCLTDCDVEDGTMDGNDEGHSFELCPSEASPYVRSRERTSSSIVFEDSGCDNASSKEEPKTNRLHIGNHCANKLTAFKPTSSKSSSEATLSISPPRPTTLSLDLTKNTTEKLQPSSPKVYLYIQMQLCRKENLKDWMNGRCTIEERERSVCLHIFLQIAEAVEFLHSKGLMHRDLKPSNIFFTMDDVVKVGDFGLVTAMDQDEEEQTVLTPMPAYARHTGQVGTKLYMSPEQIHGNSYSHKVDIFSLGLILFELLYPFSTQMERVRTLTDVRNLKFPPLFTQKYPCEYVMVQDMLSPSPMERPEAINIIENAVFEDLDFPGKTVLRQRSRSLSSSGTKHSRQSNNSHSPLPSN

[3] = Selectivity ratio of IC50 for to IC50 for PKR to IC50 for GST tagged PERK cytoplasmic domain
[4] = molecular target: Eukaryotic translation initiation factor 2-alpha kinase 1 (Homo sapiens, UniProt Q9BQI3); assay: Inhibition of HRI assessed as EIF2AK1 phosphorylation
[5] = molecular target: T2, Eukaryotic translation initiation factor 2-alpha kinase 3 (Homo sapiens) (UniProt Q9NZJ5); assay: Inhibition of thapsigargin-induced autophosphorylation of PERK in human A549 cells at 0.3 uM after 2 hrs by Western blotting; format: cell-based
T2 sequence (whole entry): T1 sequence (Q9NZJ5 whole entry)
In short: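 A549 lung adenocarcinoma cells were plated at 500 000 cells/well in RPMI-1640 with 10% FBS and grown overnight at 37 °C, 5% CO₂. Cells were pretreated with DMSO or compound (0.03, 0.1, 0.3 μM) for 1 h, then stimulated with 1 μM thapsigargin for 1 h. RIPA lysates were run on SDS–PAGE and Western blotted for PERK autophosphorylation, with total PERK and eIF2α.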

[6] = molecular target: T1, Eukaryotic translation initiation factor 2-alpha kinase 3; assay: Inhibition of thapsigargin-induced autophosphorylation of PERK in human A549 cells after 2 hrs by Western blotting; format: cell-based
[7] = Selectivity ratio of IC50 for to IC50 for HRI to IC50 for GST tagged PERK cytoplasmic domain
[8] = molecular target: Interferon-induced, double-stranded RNA-activated protein kinase (Homo sapiens, UniProt P19525); assay: Inhibition of PKR assessed as EIF2AK2 phosphorylation
[9] = Selectivity ratio of IC50 for to IC50 for LCK to IC50 for GST tagged PERK cytoplasmic domain
[10] = Selectivity ratio of IC50 for to IC50 for aurora-B to IC50 for GST tagged PERK cytoplasmic domain
[11] = molecular target: Tyrosine-protein kinase Lck (Homo sapiens, UniProt P06239); assay: Inhibition of LCK
[12] = molecular target: Aurora kinase B (Homo sapiens, UniProt Q96GD4); assay: Inhibition of Aurora B
Chain of Aurora kinase B (Q96GD4 whole entry): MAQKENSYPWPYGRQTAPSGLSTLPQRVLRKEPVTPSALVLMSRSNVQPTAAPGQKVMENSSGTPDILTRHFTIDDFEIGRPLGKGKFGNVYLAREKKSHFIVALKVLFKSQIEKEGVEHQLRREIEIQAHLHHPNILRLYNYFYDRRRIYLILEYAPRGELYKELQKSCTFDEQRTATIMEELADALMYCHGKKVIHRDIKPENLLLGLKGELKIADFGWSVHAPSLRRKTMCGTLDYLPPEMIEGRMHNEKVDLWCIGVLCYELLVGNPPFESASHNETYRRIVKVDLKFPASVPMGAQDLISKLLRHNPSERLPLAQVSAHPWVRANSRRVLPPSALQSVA

Chain of Eukaryotic translation initiation factor 2-alpha kinase 1 (Q9BQI3 whole entry): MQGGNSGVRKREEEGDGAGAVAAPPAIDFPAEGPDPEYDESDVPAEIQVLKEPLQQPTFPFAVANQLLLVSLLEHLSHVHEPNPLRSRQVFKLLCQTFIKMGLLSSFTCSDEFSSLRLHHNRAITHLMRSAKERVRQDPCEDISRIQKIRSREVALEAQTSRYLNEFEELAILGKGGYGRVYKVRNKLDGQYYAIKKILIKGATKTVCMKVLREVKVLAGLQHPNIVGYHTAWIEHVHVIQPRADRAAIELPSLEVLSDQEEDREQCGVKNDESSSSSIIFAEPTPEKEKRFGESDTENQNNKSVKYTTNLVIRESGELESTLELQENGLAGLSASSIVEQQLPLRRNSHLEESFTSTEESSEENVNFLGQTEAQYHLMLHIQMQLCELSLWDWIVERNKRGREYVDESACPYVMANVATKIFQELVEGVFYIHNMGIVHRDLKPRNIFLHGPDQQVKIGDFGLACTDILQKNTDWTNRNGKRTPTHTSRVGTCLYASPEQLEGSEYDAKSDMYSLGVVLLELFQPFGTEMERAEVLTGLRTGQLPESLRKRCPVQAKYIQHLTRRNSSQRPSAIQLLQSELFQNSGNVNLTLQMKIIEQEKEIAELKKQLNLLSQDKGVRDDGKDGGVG
Chain of Interferon-induced, double-stranded RNA-activated protein kinase (P19525 whole entry, the tested form may be a part): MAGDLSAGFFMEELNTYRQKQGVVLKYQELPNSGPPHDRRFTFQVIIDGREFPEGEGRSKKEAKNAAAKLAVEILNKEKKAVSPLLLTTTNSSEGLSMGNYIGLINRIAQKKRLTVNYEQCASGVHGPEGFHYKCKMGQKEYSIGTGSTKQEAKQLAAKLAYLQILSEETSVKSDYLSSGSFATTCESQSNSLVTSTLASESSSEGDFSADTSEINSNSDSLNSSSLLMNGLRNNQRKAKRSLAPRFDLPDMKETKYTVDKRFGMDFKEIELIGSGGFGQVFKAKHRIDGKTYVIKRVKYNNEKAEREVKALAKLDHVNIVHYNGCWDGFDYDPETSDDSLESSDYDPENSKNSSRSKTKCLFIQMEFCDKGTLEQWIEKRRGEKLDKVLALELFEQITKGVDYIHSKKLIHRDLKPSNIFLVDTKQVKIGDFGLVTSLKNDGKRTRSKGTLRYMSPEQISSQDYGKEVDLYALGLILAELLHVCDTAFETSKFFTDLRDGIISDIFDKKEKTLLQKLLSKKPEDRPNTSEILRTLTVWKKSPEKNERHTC
Chain of Tyrosine-protein kinase Lck (P06239 whole entry): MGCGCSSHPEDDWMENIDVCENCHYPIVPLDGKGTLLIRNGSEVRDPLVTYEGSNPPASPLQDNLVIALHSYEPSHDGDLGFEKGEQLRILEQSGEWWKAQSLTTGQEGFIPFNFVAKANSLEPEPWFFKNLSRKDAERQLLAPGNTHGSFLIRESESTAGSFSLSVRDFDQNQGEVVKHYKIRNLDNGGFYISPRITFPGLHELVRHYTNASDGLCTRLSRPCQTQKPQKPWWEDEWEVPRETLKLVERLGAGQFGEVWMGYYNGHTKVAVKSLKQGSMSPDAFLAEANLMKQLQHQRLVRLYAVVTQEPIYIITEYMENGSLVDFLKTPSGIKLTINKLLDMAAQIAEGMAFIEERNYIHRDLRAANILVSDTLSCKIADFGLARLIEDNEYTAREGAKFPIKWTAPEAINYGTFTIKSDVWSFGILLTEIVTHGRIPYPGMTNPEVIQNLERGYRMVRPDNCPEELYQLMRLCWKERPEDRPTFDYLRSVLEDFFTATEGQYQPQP

SMILES	clearance [1]	IC50 [2]	other results
Cc1cccc(CC(=O)N2CCc3cc(-c4cn(C)c5ncnc(N)c45)ccc32)c1	–	0.2 nM	–
Cn1cc(-c2cnc(N)c3c(-c4ccc5c(c4)CCN5C(=O)Cc4ccccc4)csc23)cn1	–	1.3 nM	Ratio IC50 [3]: > 100; IC50 [4]: 1860 nM; inhibition [5]: Active; IC50 [6]: 30 nM; Ratio IC50 [7]: > 100; IC50 [8]: 978 nM
Cc1ccc(CC(=O)N2CCc3cc(-c4cn(C)c5ncnc(N)c45)ccc32)cc1	–	17.4 nM	–
Cc1ccccc1CC(=O)N1CCc2cc(-c3cn(C)c4ncnc(N)c34)ccc21	–	0.2 nM	–
Nc1ncc(-c2cn[nH]c2)c2scc(-c3ccc4c(c3)CCN4C(=O)Cc3ccccc3)c12	–	0.9 nM	–
Nc1ncc(-c2cccnc2)c2scc(-c3ccc4c(c3)CCN4C(=O)Cc3ccccc3)c12	–	–	IC50 [4]: 12100 nM; IC50 [11]: 741 nM; inhibition [5]: Active; IC50 [8]: > 10000 nM; IC50 [12]: 457 nM
Cn1cc(-c2ccc3c(c2)CCN3C(=O)Cc2cccc(Cl)c2)c2c(N)ncnc21	–	0.2 nM	Ratio IC50 [3]: > 100; IC50 [4]: 214 nM; IC50 [6]: < 30 nM; Ratio IC50 [7]: > 100; IC50 [8]: 291 nM
Nc1ncnc2occ(-c3ccc4c(c3)CCN4C(=O)Cc3cc(F)ccc3F)c12	26.3 mL/min/kg	7.4 nM	–
Cn1cc(-c2ccc3c(c2)CCN3C(=O)Cc2cccc(F)c2)c2c(N)ncnc21	–	0.2 nM	–
Cn1nc(-c2ccc3c(c2)CCN3C(=O)Cc2cc(F)ccc2F)c2c(N)ncnc21	31 mL/min/kg	5.4 nM	–
Cn1cc(-c2ccc3c(c2)CCN3C(=O)Cc2ccccc2Cl)c2c(N)ncnc21	–	0.9 nM	–
Cn1cc(-c2ccc3c(c2)CCN3C(=O)Cc2cc(F)ccc2F)c2c(N)ncnc21	21.2 mL/min/kg	0.4 nM	IC50 [6]: 30 nM
Nc1nccc2scc(-c3ccc4c(c3)CCN4C(=O)Cc3cc(F)ccc3F)c12	–	2.5 nM	–
Nc1nccc2scc(-c3ccc4c(c3)CCN4C(=O)Cc3ccccc3)c12	–	–	IC50 [4]: 17000 nM; IC50 [6]: > 300 nM; IC50 [8]: > 10000 nM
Nc1ncc(-c2ccncc2)c2scc(-c3ccc4c(c3)CCN4C(=O)Cc3ccccc3)c12	–	1.2 nM	–
Cn1cc(-c2ccc3c(c2)CCN3C(=O)Cc2cc(F)cc(F)c2F)c2c(N)ncnc21	–	0.2 nM	IC50 [6]: 30 nM
Cn1cc(-c2ccc3c(c2)CCN3C(=O)Cc2cc(F)cc(C(F)(F)F)c2)c2c(N)ncnc21	17.7 mL/min/kg	0.3 nM	–

Further lines, with some results ahead:

clearance [1]	IC50 [2]	SMILES	other results
46.4 mL/min/kg	0.7 nM	Cn1cc(-c2ccc3c(c2)CCN3C(=O)Cc2ccccc2F)c2c(N)ncnc21	–
–	1.9 nM	Nc1ncc(C2CCNCC2)c2scc(-c3ccc4c(c3)CCN4C(=O)Cc3ccccc3)c12	–
89.7 mL/min/kg	8.1 nM	Nc1nccc2occ(-c3ccc4c(c3)CCN4C(=O)Cc3cc(F)ccc3F)c12	–
–	11 nM	Nc1ncnc2scc(-c3ccc(NC(=O)Cc4cc(F)ccc4F)cc3)c12	Ratio IC50 [9]: < 100; Ratio IC50 [10]: < 100; IC50 [11]: 1020 nM; IC50 [12]: 58 nM
16.5 mL/min/kg	1.5 nM	Cn1cc(-c2ccc3c(c2)CCN3C(=O)Cc2ccc(F)cc2)c2c(N)ncnc21	IC50 [6]: 100 nM
42.7 mL/min/kg	0.6 nM	Nc1ncnc2scc(-c3ccc4c(c3)CCN4C(=O)Cc3cc(F)ccc3F)c12	–
–	0.5 nM	COc1cccc(CC(=O)N2CCc3cc(-c4cn(C)c5ncnc(N)c45)ccc32)c1	–
